Broadly, the MIC is the lowest concentration that inhibits growth of the organism. In general, IC50 refers to the concentration needed to halve the response being measured.

Converted amounts (≈) assume the structure as drawn.

Results on 19 molecules are retold here after ChEMBL document CHEMBL1124316, “Synthesis and activity of nonhydrolyzable pseudomonic acid analogues” (J Med Chem, 1989).

The test system of experiment [1] is Staphylococcus aureus. Kind of experiment: In vitro antibacterial activity against Staphylococcus aureus ATCC […]. The experiment is classed as functional. An outline of the steps:
(§1)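 MICs were determined by agar dilution on brain heart infusion agar, with an inoculum of 10⁴ cfu/spot. Strains were either clinical isolates kept frozen in a culture collection or ATCC strains.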

Experiment [2] deals with Isoleucine--tRNA ligase (Escherichia coli K-12, UniProt P00956). Kind of experiment: Inhibitory activity against Isoleucyl-tRNA synthetase. A digest of the protocol: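 Isoleucyl-tRNA synthetase was isolated from Escherichia coli and purified to homogeneity. IC50 values were measured by the ATP-pyrophosphate exchange assay.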
Experiment [3] concerns Streptococcus agalactiae. Put plainly: In vitro antibacterial activity against Streptococcus agalactiae CMX 508. The experiment is classed as functional. A digest of the protocol:
as §1

The test system of experiment [4] is Escherichia coli. Kind of experiment: In vitro antibacterial activity against Escherichia coli Juhl. The class given is functional. A digest of the protocol: as §1
The test system of experiment [5] is Escherichia coli. Put plainly: In vitro antibacterial activity against Escherichia coli SS. The class given is functional. A digest of the protocol: as §1
The test system of experiment [6] is Staphylococcus epidermidis. Kind of experiment: In vitro antibacterial activity against Staphylococcus epidermidis 3519. The experiment is classed as functional. A digest of the protocol: as §1
The test system of experiment [7] is Streptococcus pyogenes. Kind of experiment: In vitro antibacterial activity against Streptococcus pyogenes EES 61. The experiment is classed as functional. An outline of the steps:
as §1

The mark [8] stands for this setting: Escherichia coli, read-out: MIC.
[9] abbreviates: Streptococcus pyogenes, read-out: MIC.

Chain of Isoleucine--tRNA ligase (P00956 whole entry): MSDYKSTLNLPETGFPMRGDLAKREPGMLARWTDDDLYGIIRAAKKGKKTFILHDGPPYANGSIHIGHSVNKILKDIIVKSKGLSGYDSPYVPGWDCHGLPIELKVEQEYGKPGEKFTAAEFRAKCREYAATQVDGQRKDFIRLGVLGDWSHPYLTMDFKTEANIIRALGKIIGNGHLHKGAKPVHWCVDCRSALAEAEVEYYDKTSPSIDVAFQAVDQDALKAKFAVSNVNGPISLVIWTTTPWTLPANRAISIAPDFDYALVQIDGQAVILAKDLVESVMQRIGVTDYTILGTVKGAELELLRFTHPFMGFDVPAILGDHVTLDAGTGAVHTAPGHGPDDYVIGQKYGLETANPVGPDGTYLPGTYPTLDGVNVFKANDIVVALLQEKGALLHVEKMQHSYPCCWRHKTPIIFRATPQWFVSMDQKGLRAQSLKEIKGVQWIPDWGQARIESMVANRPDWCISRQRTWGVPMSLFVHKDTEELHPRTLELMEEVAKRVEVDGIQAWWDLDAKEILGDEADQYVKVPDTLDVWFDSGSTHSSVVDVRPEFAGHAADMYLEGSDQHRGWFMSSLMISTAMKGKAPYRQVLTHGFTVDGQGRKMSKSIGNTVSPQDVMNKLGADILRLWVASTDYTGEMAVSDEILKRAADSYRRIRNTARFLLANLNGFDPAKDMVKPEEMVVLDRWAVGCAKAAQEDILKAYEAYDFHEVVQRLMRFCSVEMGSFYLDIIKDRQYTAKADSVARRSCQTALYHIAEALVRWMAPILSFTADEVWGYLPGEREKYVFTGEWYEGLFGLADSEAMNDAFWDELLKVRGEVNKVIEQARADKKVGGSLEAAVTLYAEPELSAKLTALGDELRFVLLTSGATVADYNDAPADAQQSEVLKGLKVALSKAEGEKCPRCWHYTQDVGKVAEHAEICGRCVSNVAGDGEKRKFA

Consider `C/C(=C/Sc1ccccc1)C[C@@H]1OC[C@H](C[C@@H]2O[C@H]2[C@@H](C)[C@H](C)O)[C@@H](O)[C@H]1O`, for which the minimum inhibitory concentration (MIC) is 25 µg/mL (≈ 61.2 µM) in experiment [1]; 50 µg/mL (≈ 122 µM) in experiment [3]; above 100 µg/mL in experiment [4]; 12.5 µg/mL (≈ 30.6 µM) in experiment [5] (setting [8]); 50 µg/mL (≈ 122 µM) in experiment [6]; 12.5 µg/mL (≈ 30.6 µM) in experiment [7] (setting [9]). In experiment [2], the IC50 was 46.5 µM.
As for `C/C(=C\Sc1ccccc1)C[C@@H]1OC[C@H](C[C@@H]2O[C@H]2[C@@H](C)[C@H](C)O)[C@@H](O)[C@H]1O`, the MIC is 3.1 µg/mL (≈ 7.59 µM) in experiment [1]; 6.2 µg/mL (≈ 15.2 µM) in experiment [3]; above 100 µg/mL in experiment [4]; 1.56 µg/mL (≈ 3.82 µM) in experiment [5] (setting [8]); 6.2 µg/mL (≈ 15.2 µM) in experiment [6]; 3.1 µg/mL (≈ 7.59 µM) in experiment [7] (setting [9]). Besides, the midpoint of inhibition in experiment [2], the IC50, lay at 11 µM.
As for `COC(=O)CCCCCCCCCC(=O)/C=C(\C)C[C@@H]1OCC(C[C@@H]2O[C@H]2[C@@H](C)[C@H](C)O)[C@@H](O)[C@H]1O` (some centres undefined), the MIC in experiment [1] was 0.39 µg/mL (≈ 0.761 µM); in experiment [3] it was 3.1 µg/mL (≈ 6.05 µM); in experiment [4], 50 µg/mL (≈ 97.5 µM); in experiment [5] (setting [8]), 0.05 µg/mL (≈ 0.0975 µM); in experiment [6], 0.39 µg/mL (≈ 0.761 µM); in experiment [7] (setting [9]), 0.1 µg/mL (≈ 0.195 µM). For the same molecule, the IC50 in experiment [2] is 3.32 µM.
On to `C/C(=C\C(=O)c1ccccc1)C[C@@H]1OCC(C[C@@H]2O[C@H]2[C@@H](C)[C@H](C)O)[C@@H](O)[C@H]1O` (some centres undefined), for which the MIC in experiment [1] is 0.2 µg/mL (≈ 0.494 µM); in experiment [3] it was 3.1 µg/mL (≈ 7.66 µM); in experiment [4], 100 µg/mL (≈ 247 µM); in experiment [5] (setting [8]), 0.2 µg/mL (≈ 0.494 µM); in experiment [6], 0.39 µg/mL (≈ 0.964 µM); in experiment [7] (setting [9]), 0.39 µg/mL (≈ 0.964 µM). Besides, in experiment [2], inhibition was half-maximal at 0.494 µM (IC50).
In the case of `COC(=O)CCCCCCCCOC(=O)/C=C(\C)C[C@@H]1OCC(C[C@@H]2O[C@H]2[C@@H](C)[C@H](C)O)[C@@H](O)[C@H]1O` (some centres undefined), the MIC turned out to be 0.2 µg/mL (≈ 0.389 µM) in experiment [1]; 0.78 µg/mL (≈ 1.52 µM) in experiment [3]; 50 µg/mL (≈ 97.2 µM) in experiment [4]; 0.05 µg/mL (≈ 0.0972 µM) in experiment [5] (setting [8]); 0.39 µg/mL (≈ 0.758 µM) in experiment [6]; 0.1 µg/mL (≈ 0.194 µM) in experiment [7] (setting [9]). The molecule also gave an IC50 in experiment [2] of 1.17 µM.
With `C[C@H]([C@@H]1O[C@H]1CC1CO[C@@H](CC2=CC(=O)OC2)[C@H](O)[C@@H]1O)[C@H](C)O` (some centres undefined), the MIC was 100 µg/mL (≈ 292 µM) in experiment [1]; 100 µg/mL (≈ 292 µM) in experiment [3]; above 100 µg/mL in experiment [4]; 25 µg/mL (≈ 73 µM) in experiment [5] (setting [8]); 100 µg/mL (≈ 292 µM) in experiment [6]; 6.2 µg/mL (≈ 18.1 µM) in experiment [7] (setting [9]). Moreover, half-maximal inhibition in experiment [2] (IC50) was put at 794 µM.
For the molecule `COC(=O)CCCCCCCCOC/C=C(\C)C[C@@H]1OCC(C[C@@H]2O[C@H]2[C@@H](C)[C@H](C)O)[C@@H](O)[C@H]1O` (some centres undefined), the MIC was above 100 µg/mL in experiment [1]; above 100 µg/mL in experiment [3]; above 100 µg/mL in experiment [4]; 12.5 µg/mL (≈ 25 µM) in experiment [5] (setting [8]); above 100 µg/mL in experiment [6]; 100 µg/mL (≈ 200 µM) in experiment [7] (setting [9]). Also, in experiment [2], it took 1.7 µM to reach half-maximal inhibition (IC50).
As to `CSC(CCCCCCCCCC(=O)/C=C(\C)C[C@@H]1OCC(C[C@@H]2O[C@H]2[C@@H](C)[C@H](C)O)[C@@H](O)[C@H]1O)(SC)SC` (some centres undefined), the MIC in experiment [1] is 1.56 µg/mL (≈ 2.57 µM); in experiment [3], above 100 µg/mL; in experiment [4], above 100 µg/mL; in experiment [5] (setting [8]), 6.2 µg/mL (≈ 10.2 µM); in experiment [6], 1.56 µg/mL (≈ 2.57 µM); in experiment [7] (setting [9]), 1.56 µg/mL (≈ 2.57 µM). In experiment [2], the IC50 was 14.8 µM.
As to `CCCCS(=O)(=O)/C=C(\C)C[C@@H]1OCC(C[C@@H]2O[C@H]2[C@@H](C)[C@H](C)O)[C@@H](O)[C@H]1O` (some centres undefined), the MIC in experiment [1] was above 100 µg/mL; in experiment [3], above 100 µg/mL; in experiment [4], above 100 µg/mL; in experiment [5] (setting [8]) it was above 100 µg/mL; in experiment [6], above 100 µg/mL; in experiment [7] (setting [9]), 25 µg/mL (≈ 59.4 µM). This molecule also gave an IC50 in experiment [2] of 181 µM.
For the molecule `COC(=O)CCCCCCCCSC/C=C(\C)C[C@@H]1OCC(C[C@@H]2O[C@H]2[C@@H](C)[C@H](C)O)[C@@H](O)[C@H]1O` (some centres undefined), the MIC was 100 µg/mL (≈ 194 µM) in experiment [1]; above 100 µg/mL in experiment [3]; above 100 µg/mL in experiment [4]; 25 µg/mL (≈ 48.4 µM) in experiment [5] (setting [8]); above 100 µg/mL in experiment [6]; 50 µg/mL (≈ 96.8 µM) in experiment [7] (setting [9]). In experiment [2], this molecule showed an IC50 of 18.4 µM.
Turning to `C[C@H]([C@@H]1O[C@H]1CC1CO[C@@H](Cc2ccoc2)[C@H](O)[C@@H]1O)[C@H](C)O` (some centres undefined), the MIC in experiment [1] is above 100 µg/mL; in experiment [3] it was above 100 µg/mL; in experiment [4] it was above 100 µg/mL; in experiment [5] (setting [8]), 100 µg/mL (≈ 306 µM); in experiment [6], above 100 µg/mL; in experiment [7] (setting [9]), above 100 µg/mL. For the same molecule, the IC50 in experiment [2] is above 1230 µM.
Take `COC(=O)CCCCCCCCOC(=O)CC(=O)C[C@@H]1OCC(C[C@@H]2O[C@H]2[C@@H](C)[C@H](C)O)[C@@H](O)[C@H]1O` (some centres undefined): the MIC in experiment [1], in experiment [3], in experiment [4], in experiment [5] (setting [8]), in experiment [6] and in experiment [7] (setting [9]) was above 100 µg/mL each time. Further, in experiment [2], the IC50 is above 774 µM.
Consider `CCCCSC/C=C(\C)C[C@@H]1OCC(C[C@@H]2O[C@H]2[C@@H](C)[C@H](C)O)[C@@H](O)[C@H]1O` (some centres undefined), for which the minimum inhibitory concentration (MIC) is above 100 µg/mL in experiment [1]; above 100 µg/mL in experiment [3]; above 100 µg/mL in experiment [4]; 50 µg/mL (≈ 124 µM) in experiment [5] (setting [8]); above 100 µg/mL in experiment [6]; 100 µg/mL (≈ 248 µM) in experiment [7] (setting [9]). The IC50 in experiment [2] is 390 µM.
`CCCCS/C=C(\C)C[C@@H]1OCC(C[C@@H]2O[C@H]2[C@@H](C)[C@H](C)O)[C@@H](O)[C@H]1O` (some centres undefined): the MIC in experiment [1] is 1.56 µg/mL (≈ 4.01 µM); in experiment [3], 3.1 µg/mL (≈ 7.98 µM); in experiment [4], above 100 µg/mL; in experiment [5] (setting [8]) it was 0.78 µg/mL (≈ 2.01 µM); in experiment [6] it was 0.78 µg/mL (≈ 2.01 µM); in experiment [7] (setting [9]) it was 0.78 µg/mL (≈ 2.01 µM). Further, in experiment [2], the IC50 is 5.4 µM.
As for `C/C(=C\C(=O)OCCCCCCCCC(=O)[O-])C[C@@H]1OCC(C[C@@H]2O[C@H]2[C@@H](C)[C@H](C)O)[C@@H](O)[C@H]1O.[Na+]` (some centres undefined), the MIC is 0.1 µg/mL in experiment [1]; 0.78 µg/mL in experiment [3]; above 100 µg/mL in experiment [4]; 0.2 µg/mL in experiment [5] (setting [8]); 0.1 µg/mL in experiment [6]; 0.1 µg/mL in experiment [7] (setting [9]). For the same molecule, in experiment [2], the midpoint of inhibition, the IC50, lay at 0.191 µM.
Consider `CCCCOC/C=C(\C)C[C@@H]1OCC(C[C@@H]2O[C@H]2[C@@H](C)[C@H](C)O)[C@@H](O)[C@H]1O` (some centres undefined), for which the MIC in experiment [1] was 100 µg/mL (≈ 259 µM); in experiment [3] it was above 100 µg/mL; in experiment [4], above 100 µg/mL; in experiment [5] (setting [8]) it was 12.5 µg/mL (≈ 32.3 µM); in experiment [6], 100 µg/mL (≈ 259 µM); in experiment [7] (setting [9]), 50 µg/mL (≈ 129 µM). The IC50 in experiment [2] is 51.7 µM.
Take `CCCCS/C=C(/C)C[C@@H]1OCC(C[C@@H]2O[C@H]2[C@@H](C)[C@H](C)O)[C@@H](O)[C@H]1O` (some centres undefined): the MIC in experiment [1] was above 100 µg/mL; in experiment [3], above 100 µg/mL; in experiment [4] it was above 100 µg/mL; in experiment [5] (setting [8]) it was 100 µg/mL (≈ 257 µM); in experiment [6], above 100 µg/mL; in experiment [7] (setting [9]) it was above 100 µg/mL. In experiment [2], this molecule had a half-inhibitory concentration (IC50) of 744 µM.
As for `CCCC[S+]([O-])/C=C(\C)C[C@@H]1OCC(C[C@@H]2O[C@H]2[C@@H](C)[C@H](C)O)[C@@H](O)[C@H]1O` (stereo in doubt; 14), it took 171 µM to reach half-maximal inhibition in experiment [2] (IC50). The figures for the MIC in experiment [5] and in experiment [7] were 100 µg/mL (≈ 247 µM) and above 100 µg/mL, respectively.
On to `CCCC[S+]([O-])/C=C(\C)C[C@@H]1OCC(C[C@@H]2O[C@H]2[C@@H](C)[C@H](C)O)[C@@H](O)[C@H]1O` (stereo in doubt; 15), for which the MIC in experiment [1] was above 100 µg/mL; in experiment [3], above 100 µg/mL; in experiment [4] it was above 100 µg/mL; in experiment [5] (setting [8]), 100 µg/mL (≈ 247 µM); in experiment [6] it was above 100 µg/mL; in experiment [7] (setting [9]) it was 100 µg/mL (≈ 247 µM). In addition, the concentration for half-maximal inhibition (IC50) in experiment [2] was above 989 µM.
